In ChEMBL document CHEMBL5390247, “Aryl azoles based scaffolds for disrupting tumor microenvironment” (Bioorg Med Chem, 2023) one finds Activity, viability and inhibition data, which are given here for 22 compounds.

The source made the active and inactive calls. No cut-off for these calls is given here. Bounds are passed on as bounds.

Data set [1] can be described thus: Toxicity against interferon gamma-stimulated human THP-1 monocyte cells co-cultured with human HT-29 cells assessed as reduction in cell viability at 100 uM incubated for 48 hrs by flow cytometry analysis. Format: cell-based. As to conditions: thp-1, 48 h. An outline of the steps:
(§1)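 HT-29 cells at 10^5/well seeded and grown 24 h. Medium then replaced with medium containing IFN-γ (10 ng/ml), 5 × 10^5 THP-1 cells/well and compound at 100 µM; DMSO used as control. After 48 h, THP-1 cells collected from supernatant and cancer cells by trypsinisation. Both fixed in 4% paraformaldehyde and counted by flow cytometry relative to control.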

The subject of data set [2] is HT-29. Briefly: Immunomodulatory activity in human HT-29 cells co-cultured with interferon gamma-stimulated THP-1 cells assessed as cell viability at 100 uM incubated for 48 hrs by flow cytometry analysis relative to control. Type of data set: functional. The following applies: read-out: Activity. An outline of the steps: as §1
The subject of data set [3] is HT-29. Briefly: Immunomodulatory activity in human HT-29 cells co-cultured with interferon gamma-stimulated THP-1 cells assessed as relative PD-L1 protein expression in membrane at 100 uM incubated for 48 hrs by flow cytometry analysis relative to control. Type of data set: functional. (In general: Flow cytometry measures light scatter and fluorescence of single cells or particles in a stream.)

The test system of data set [4] is HT-29. Briefly: Immunomodulatory activity in human HT-29 cells co-cultured with interferon gamma-stimulated THP-1 cells assessed as relative CD-47 protein expression in membrane at 100 uM incubated for 48 hrs by flow cytometry analysis relative to control. Format: functional.
The test system of data set [5] is HT-29. The data set can be described thus: Antiproliferative activity against human HT-29 cells assessed as relative PD-L1 protein expression in membrane at 100 uM incubated for 48 hrs by flow cytometry analysis relative to control. Type of data set: functional.
Data set [6] has as its system HT-29. The data set can be described thus: Antiproliferative activity against human HT-29 cells assessed as relative VEGFR-2 protein expression in membrane at 100 uM incubated for 48 hrs by flow cytometry analysis relative to control. Format: functional.
Data set [7] concerns HT-29. Briefly: Antiproliferative activity against human HT-29 cells assessed as relative VEGFR-2 protein expression in whole cell at 100 uM incubated for 48 hrs by flow cytometry analysis relative to control. Format: functional.
Data set [8] deals with HT-29. The data set can be described thus: Immunomodulatory activity in human HT-29 cells co-cultured with interferon gamma-stimulated THP-1 cells assessed as inhibition of cell growth at 100 uM incubated for 48 hrs by flow cytometry analysis relative to control. Format: functional. The procedure, abridged:
as §1

Data set [9] deals with HT-29. Briefly: Antiproliferative activity against human HT-29 cells assessed as relative PD-L1 protein expression in whole cell at 100 uM incubated for 48 hrs by flow cytometry analysis relative to control. Type of data set: functional.
Data set [10] concerns HT-29. Briefly: Antiproliferative activity against human HT-29 cells assessed as relative c-Myc protein expression at 100 uM incubated for 48 hrs by flow cytometry analysis relative to control. Type of data set: functional.
Data set [11] deals with HT-29. The data set can be described thus: Immunomodulatory activity in human HT-29 cells co-cultured with interferon gamma-stimulated THP-1 cells assessed as induction of morphological changes by measuring cell shrinkage at 100 uM incubated for 48 hrs. Type of data set: functional, cell-based. An outline of the steps:
(§2)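 HT-29 cells co-cultured with IFN-γ-stimulated THP-1 cells and treated 48 h with compounds at 100 µM, with DMSO as control. Cell shrinkage and rounded morphology assessed by microscopy images.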

Data set [12] relates to HT-29. Briefly: Immunomodulatory activity in human HT-29 cells co-cultured with interferon gamma-stimulated THP-1 cells assessed as reduction in number of cells at 100 uM incubated for 48 hrs. Format: functional, cell-based. An outline of the steps: as §1
Data set [13] concerns HT-29. The data set can be described thus: Immunomodulatory activity in human HT-29 cells co-cultured with interferon gamma-stimulated THP-1 cells assessed as induction of morphological changes by measuring rounded cell morphology at 100 uM incubated for 48 hrs. Format: functional, cell-based. An outline of the steps:
as §2

Regarding `Nc1cccc(-c2cn(Cc3ccccc3)nn2)c1`, the Activity result in data set [1] is given as “Non-Toxic”; in [3], 109%; in data set [4] it was 103%. The viability at 100 µM in data set [2] was 78%.
On the same counts, the results for `Cc1ccccc1Cn1cc(-c2cccc(N)c2)nn1` are “Non-Toxic”, 120%, 87% and 74%.
The like results for `Nc1cccc(-c2nnn(Cc3ccccc3)n2)c1` were, in that order, “Non-Toxic”, 104%, 104% and 64%.
Broadly, the inhibition is the relative decrease from the control value, in per cent. Turning to `O=[N+]([O-])c1cccc(-c2nnn(Cc3cccc(Br)c3)n2)c1`, the Activity in data set [5] was greater than 100%; in data set [1], “Non-Toxic”; in data set [6], 100%; in data set [7] it was 60%; in data set [3], 106%; in data set [4] it was 93%. Also, the Activity in [9] is reported as 88%; in [10] it was 76%. For the same compound, the viability at 100 µM in [2] worked out at 31%. Also, the inhibition at 100 µM in data set [8] was greater than 70%.
Take `COc1ccccc1Cn1nnc(-c2cccc(N)c2)n1`: the Activity in data set [5] was 97%; in data set [1] it was “Non-Toxic”; in data set [6], 99%; in [7], greater than 100%; in [3], 92%; in data set [4], 77%. For the same compound, the Activity in data set [9] is greater than 100%; in data set [10], 97%. Besides, the outcome in data set [11], in data set [12] and in data set [13] was Active. In addition, the viability at 100 µM in [2] was 54%.
For the compound `Nc1cccc(-c2cn(Cc3cccc(Br)c3)nn2)c1`, the Activity result in data set [1] is given as “Non-Toxic”; in [3], 137%; in [4], 95%. Further, the viability at 100 µM in data set [2] was determined as 9%. In addition, the inhibition at 100 µM in data set [8] was greater than 90%.
Take `Cc1ccc(Cn2cc(-c3cccc(N)c3)nn2)cc1`: the Activity result is recorded as “Non-Toxic” in [1], 144% in [3] and 101% in [4]. Also, the viability at 100 µM in data set [2] came to 73%.
Turning to `COc1ccccc1Cn1cc(-c2cccc(N)c2)nn1`, the values for the Activity entry in data set [1], in [3] and in data set [4] were “Non-Toxic”, 114% and 62%, respectively. For the same compound, in data set [2], the viability at 100 µM came out at 62%.
Regarding `Cc1ccccc1Cn1nnc(-c2cccc(N)c2)n1`, the Activity entry in data set [1] is listed as “Non-Toxic”; in [3], 103%; in data set [4], 75%. For the same compound, in [2], the viability at 100 µM came to 25%. Moreover, in data set [8], the inhibition at 100 µM was greater than 70%.
With `COc1ccc(Cn2cc(-c3cccc(N)c3)nn2)cc1`, the Activity entry in data set [1] is listed as “Non-Toxic”; in [3], 113%; in data set [4], 82%. Further, the viability at 100 µM in data set [2] worked out at 40%.
For `O=[N+]([O-])c1cccc(-c2nnn(Cc3ccccc3Br)n2)c1`, the Activity in data set [5] was greater than 100%; in [1] it was “Non-Toxic”; in [6], greater than 100%; in data set [7], 75%; in data set [3], 94%; in [4], 85%. For the same compound, the Activity in data set [9] is 97%; in [10], 90%. Further, in [2], the viability at 100 µM worked out at 43%.
For the compound `Cc1ccccc1Cn1nnc(-c2cccc([N+](=O)[O-])c2)n1`, the Activity was 64% in [5]; “Non-Toxic” in [1]; greater than 100% in data set [6]; 72% in data set [7]; 165% in [3]; 75% in data set [4]. Moreover, the Activity in data set [9] came to 94%; in data set [10], 91%. The viability at 100 µM in data set [2] is 56%.
For the compound `COc1cccc(Cn2cc(-c3cccc(N)c3)nn2)c1`, the Activity entry is listed as “Non-Toxic” in [1], 113% in data set [3] and 89% in data set [4]. The viability at 100 µM in [2] stood at 33%.
On to `O=[N+]([O-])c1cccc(-c2nnn(Cc3cccc(Cl)c3)n2)c1`, for which the Activity is on record as greater than 100% in data set [5]; “Non-Toxic” in data set [1]; 97% in [6]; greater than 100% in [7]; 136% in [3]; 95% in data set [4]. In addition, the Activity is recorded as 90% in [9] and greater than 100% in data set [10]. The viability at 100 µM in data set [2] was 90%.
Turning to `COc1ccc(Cn2nnc(-c3cccc([N+](=O)[O-])c3)n2)cc1`, the Activity is reported as 84% in [5]; “Non-Toxic” in [1]; 88% in data set [6]; 39% in [7]; 102% in data set [3]; 96% in data set [4]. Besides, the Activity in data set [9] is 89%; in data set [10] it was greater than 100%. Also, the result in data set [11], in [12] and in [13] was Active. The viability at 100 µM in data set [2] turned out to be 35%.
On to `Cc1cccc(Cn2nnc(-c3cccc([N+](=O)[O-])c3)n2)c1`, for which the Activity is listed as 65% in [5]; “Non-Toxic” in [1]; greater than 100% in data set [6]; 84% in [7]; 166% in [3]; 73% in [4]. Besides, the figures for the Activity in data set [9] and in [10] were 97% and 89%, respectively. Further, the viability at 100 µM in [2] is 42%.
With `COc1ccccc1Cn1nnc(-c2cccc([N+](=O)[O-])c2)n1`, the Activity in [5] was 89%; in data set [1], “Non-Toxic”; in data set [6] it was greater than 100%; in data set [7], 55%; in data set [3], 93%; in data set [4], 85%. Further, the Activity in [9] came out at 92%; in data set [10], 86%. Moreover, the result in data set [11], in data set [12] and in [13] was Active. Moreover, in [2], the viability at 100 µM was determined as 65%.
As to `COc1cccc(Cn2nnc(-c3cccc(N)c3)n2)c1`, the Activity in data set [5] is recorded as greater than 100%; in [1] it was “Non-Toxic”; in data set [6], 76%; in data set [7], greater than 100%; in data set [3] it was 84%; in data set [4], 78%. Also, the Activity was greater than 100% in data set [9] and 86% in data set [10]. Besides, the outcome in data set [11], in data set [12] and in data set [13] was Active. For the same compound, in data set [2], the viability at 100 µM was 66%.
On to `O=[N+]([O-])c1cccc(-c2nnn(Cc3ccccc3)n2)c1`, for which the Activity is 66% in data set [5]; “Non-Toxic” in data set [1]; greater than 100% in data set [6]; greater than 100% in [7]; 150% in data set [3]; 71% in data set [4]. The Activity in [9] is greater than 100%; in data set [10], 82%. Besides, the viability at 100 µM in [2] came to 32%.
Regarding `Nc1cccc(-c2cn(Cc3ccccc3Br)nn2)c1`, the results for the Activity entry in [1], in data set [3] and in data set [4] were “Non-Toxic”, 110% and 75%, respectively. In addition, in data set [2], the viability at 100 µM came to 35%.
As for `Cc1cccc(Cn2cc(-c3cccc(N)c3)nn2)c1`, the results for the Activity entry in data set [1], in [3] and in data set [4] were “Non-Toxic”, 114% and 86%, respectively. In data set [2], the viability at 100 µM is 44%.
On to `Cc1ccc(Cn2nnc(-c3cccc([N+](=O)[O-])c3)n2)cc1`, for which the Activity is listed as 63% in data set [5]; “Non-Toxic” in [1]; greater than 100% in data set [6]; 65% in data set [7]; 168% in data set [3]; 88% in data set [4]. Also, the values for the Activity in [9] and in [10] were 92% and 78%, respectively. Besides, the viability at 100 µM in data set [2] was 22%. In data set [8], the inhibition at 100 µM was greater than 70%.
